ChEMBL document CHEMBL3227953, “Potential antitumor agents. 30. Mutagenic activity of some 9-anilinoacridines: relationships between structure, mutagenic potential, and antileukemic activity” (J Med Chem, 1979)

How the values were obtained:
[1] = Toxicity in Salmonella typhimurium TA1537 assessed as growth inhibition after 1 hr; type: organism-based; settings: salmonella enterica subsp. enterica serovar typhimurium, read-out: D50
How it was run: (§1)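 Overnight shaken L-broth culture from frozen stock. 0.5 mL culture in L broth (10 mL total) with a range of drug concentrations, from nontoxic to clearly toxic, in 50% ethanol. Shaken at 37 °C for 1 h, centrifuged, resuspended in saline, diluted 1 in 10^4, plated in triplicate on L-broth plates, 37 °C, 2 days. Survival = 100Nt/Nc vs untreated. D50 from linear fit of log survival vs dose.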

Salmonella typhimurium [2] = assay: Mutagenic activity in Salmonella typhimurium TA1537 assessed as mutation frequency at 10^4 times D50 after 1 hr; type: toxicity, organism-based; settings: salmonella enterica subsp. enterica serovar typhimurium
How it was run: (§2)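 Overnight L-broth culture (0.5 mL) exposed to drug (from 50% ethanol) in 10 mL L broth, 37 °C shaking, 1 h; concentration range from non-toxic to clearly toxic. Cells spun, resuspended in saline, plated in triplicate on minimal plates (1 mM histidine, biotin) and, diluted 1 in 10^4, on L-broth plates; 37 °C, 2 days. D50 interpolated from log % survival vs dose; mutation frequency = 100(MT − MC)/S50, background-corrected.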

Salmonella typhimurium [3] = assay: Mutagenic activity in Salmonella typhimurium TA98 assessed as mutation frequency at 10^4 times D50 after 1 hr; type: toxicity, organism-based; settings: salmonella enterica subsp. enterica serovar typhimurium; how it was run: as §2
[4] = Toxicity in Salmonella typhimurium TA98 assessed as growth inhibition after 1 hr; type: organism-based; settings: salmonella enterica subsp. enterica serovar typhimurium, read-out: D50; how it was run: as §1
Salmonella typhimurium [5] = assay: Mutagenic activity in Salmonella typhimurium TA100 assessed as mutation frequency at 10^4 times D50 after 1 hr; type: toxicity, organism-based; settings: salmonella enterica subsp. enterica serovar typhimurium; how it was run: as §2
[6] = Toxicity in Salmonella typhimurium TA100 assessed as growth inhibition after 1 hr; type: organism-based; settings: salmonella enterica subsp. enterica serovar typhimurium, read-out: D50; how it was run: as §1

With CCCS(=O)(=O)Nc1ccc(Nc2c3ccccc3nc3ccccc23)c(OC)c1.CS(=O)(=O)O the GI50 at 1 h [1] was 77.6 µM and the “log(M50)” value (Salmonella typhimurium [2]) was -0.7.

With CCS(=O)(=O)Nc1ccc(Nc2c3ccccc3nc3ccccc23)c(OC)c1.CS(=O)(=O)O the GI50 at 1 h [1] was 93.2 µM and the “log(M50)” value (Salmonella typhimurium [2]) was -0.3.

For CCCCS(=O)(=O)Nc1ccc(Nc2c3ccccc3nc3ccccc23)c(OC)c1.CS(=O)(=O)O, the GI50 at 1 h [1] was 69.7 µM and the “log(M50)” value (Salmonella typhimurium [2]) was 0.

In the case of Br.CNc1ccc(Nc2c3ccccc3nc3ccccc23)cc1, the GI50 at 1 h [1] is reported as 82 µM and the “log(M50)” value (Salmonella typhimurium [2]) is reported as 2.05.

In the case of CCNc1ccc(Nc2c3ccccc3nc3ccccc23)cc1.Cl, the GI50 at 1 h [1] is reported as 100 µM and the “log(M50)” value (Salmonella typhimurium [2]) is reported as 1.88.

In the case of CCCNc1ccc(Nc2c3ccccc3nc3ccccc23)cc1.Cl, the GI50 at 1 h [1] is reported as 98.9 µM and the “log(M50)” value (Salmonella typhimurium [2]) is reported as 1.67.

In the case of CCCCNc1ccc(Nc2c3ccccc3nc3ccccc23)cc1.Cl, the GI50 at 1 h [1] is reported as 9.8 µM and the “log(M50)” value (Salmonella typhimurium [2]) is reported as 1.

For CCCCCCNc1ccc(Nc2c3ccccc3nc3ccccc23)cc1.Cl, the GI50 at 1 h [1] was 4.4 µM and the “log(M50)” value (Salmonella typhimurium [2]) was -1.

With CS(=O)(=O)Nc1ccc(Nc2c3ccccc3nc3ccccc23)cc1.Cl the M50 (Salmonella typhimurium [3]) was 0%, the GI50 at 1 h [4] was 180 µM and the M50 (Salmonella typhimurium [5]) was 0%. For the same compound, the GI50 at 1 h [1] was 110 µM, the GI50 at 1 h [6] was 194 µM and the M50 (Salmonella typhimurium [2]) was 127%. The “log(M50)” value (Salmonella typhimurium [2]) was 2.1.

With CCS(=O)(=O)Nc1ccc(Nc2c3ccccc3nc3ccccc23)cc1.Cl the GI50 at 1 h [1] was 81.6 µM and the “log(M50)” value (Salmonella typhimurium [2]) was 2.

With CCCS(=O)(=O)Nc1ccc(Nc2c3ccccc3nc3ccccc23)cc1.Cl the GI50 at 1 h [1] was 50.1 µM and the “log(M50)” value (Salmonella typhimurium [2]) was 1.67.

For CCCCS(=O)(=O)Nc1ccc(Nc2c3ccccc3nc3ccccc23)cc1.Cl, the GI50 at 1 h [1] was 49.3 µM and the “log(M50)” value (Salmonella typhimurium [2]) was 0.78.

With CCCCCS(=O)(=O)Nc1ccc(Nc2c3ccccc3nc3ccccc23)cc1.Cl the GI50 at 1 h [1] was 15.6 µM and the “log(M50)” value (Salmonella typhimurium [2]) was 0.6.

With CCCCCCS(=O)(=O)Nc1ccc(Nc2c3ccccc3nc3ccccc23)cc1.Cl the GI50 at 1 h [1] was 9.4 µM and the “log(M50)” value (Salmonella typhimurium [2]) was 0.3.

For CC(=O)Nc1ccc2c(Nc3ccc(NS(C)(=O)=O)cc3)c3ccccc3nc2c1.CS(=O)(=O)O, the GI50 at 1 h [1] was 282 µM and the “log(M50)” value (Salmonella typhimurium [2]) was -0.22.

With CCS(=O)(=O)Nc1ccc(Nc2c3ccccc3nc3cc(NC(C)=O)ccc23)cc1.CS(=O)(=O)O the GI50 at 1 h [1] was 221 µM and the “log(M50)” value (Salmonella typhimurium [2]) was 0.

In the case of CCCS(=O)(=O)Nc1ccc(Nc2c3ccccc3nc3cc(NC(C)=O)ccc23)cc1.CS(=O)(=O)O, the GI50 at 1 h [1] is reported as 114 µM and the “log(M50)” value (Salmonella typhimurium [2]) is reported as 0.

For CCCCS(=O)(=O)Nc1ccc(Nc2c3ccccc3nc3cc(NC(C)=O)ccc23)cc1.CS(=O)(=O)O, the GI50 at 1 h [1] was 148 µM and the “log(M50)” value (Salmonella typhimurium [2]) was -0.3.

For CCCCCS(=O)(=O)Nc1ccc(Nc2c3ccccc3nc3cc(NC(C)=O)ccc23)cc1.CS(=O)(=O)O, the GI50 at 1 h [1] was 17.7 µM and the “log(M50)” value (Salmonella typhimurium [2]) was -0.1.

In the case of CCCCCCS(=O)(=O)Nc1ccc(Nc2c3ccccc3nc3cc(NC(C)=O)ccc23)cc1.CS(=O)(=O)O, the GI50 at 1 h [1] is reported as 3.1 µM and the “log(M50)” value (Salmonella typhimurium [2]) is reported as 0.

In the case of CCCCCS(=O)(=O)Nc1ccc(Nc2c3ccccc3nc3ccccc23)c(OC)c1.CS(=O)(=O)O, the GI50 at 1 h [1] is reported as 21.1 µM and the “log(M50)” value (Salmonella typhimurium [2]) is reported as 0.

In the case of CCCCCCS(=O)(=O)Nc1ccc(Nc2c3ccccc3nc3ccccc23)c(OC)c1.CS(=O)(=O)O, the GI50 at 1 h [1] is reported as 15.3 µM and the “log(M50)” value (Salmonella typhimurium [2]) is reported as 0.

In the case of COc1cc(NS(C)(=O)=O)ccc1Nc1c2ccccc2nc2c(C(N)=O)cccc12.Cl, the GI50 at 1 h [1] is reported as 698 µM and the “log(M50)” value (Salmonella typhimurium [2]) is reported as -0.7.

In the case of CCS(=O)(=O)Nc1ccc(Nc2c3ccccc3nc3c(C(N)=O)cccc23)c(OC)c1.Cl, the GI50 at 1 h [1] is reported as 467 µM and the “log(M50)” value (Salmonella typhimurium [2]) is reported as 0.18.

In the case of CCCS(=O)(=O)Nc1ccc(Nc2c3ccccc3nc3c(C(N)=O)cccc23)c(OC)c1.Cl, the GI50 at 1 h [1] is reported as 642 µM and the “log(M50)” value (Salmonella typhimurium [2]) is reported as 0.

For CCCCS(=O)(=O)Nc1ccc(Nc2c3ccccc3nc3c(C(N)=O)cccc23)c(OC)c1.Cl, the GI50 at 1 h [1] was 330 µM and the “log(M50)” value (Salmonella typhimurium [2]) was 0.

With CCCCCS(=O)(=O)Nc1ccc(Nc2c3ccccc3nc3c(C(N)=O)cccc23)c(OC)c1.Cl the GI50 at 1 h [1] was 466 µM and the “log(M50)” value (Salmonella typhimurium [2]) was 0.

Compound COc1cccc2c1C(=O)c1c(O)c3c(c(O)c1C2=O)C[C@@](O)(C(C)=O)C[C@@H]3O[C@H]1C[C@H](N)[C@H](O)[C@H](C)O1 [DAUNORUBICIN] has an M50 (Salmonella typhimurium [3]) of 20%, a GI50 at 1 h [4] of 13.1 µM and an M50 (Salmonella typhimurium [5]) of 4.5%. For the same compound, the GI50 at 1 h [1] was 7.4 µM, the GI50 at 1 h [6] was 11.1 µM and the M50 (Salmonella typhimurium [2]) was 0%. For the same compound, the “log(M50)” value (Salmonella typhimurium [2]) was 0.

Work on COc1cccc2c1C(=O)c1c(O)c3c(c(O)c1C2=O)C[C@@](O)(C(=O)CO)C[C@@H]3O[C@H]1C[C@H](N)[C@H](O)[C@H](C)O1 [DOXORUBICIN] yielded an M50 (Salmonella typhimurium [3]) of 14%, a GI50 at 1 h [4] of 6.1 µM and an M50 (Salmonella typhimurium [5]) of 0.5%. The GI50 at 1 h [1] was 16.3 µM, the GI50 at 1 h [6] was 11.3 µM and the M50 (Salmonella typhimurium [2]) was 0%. For the same compound, the “log(M50)” value (Salmonella typhimurium [2]) was 0.
